Data: ChEMBL document CHEMBL1124186, “Synthesis and evaluation of tylosin-related macrolides modified at the aldehyde function: a new series of orally effective antibiotics” (1988)
Converted amounts (≈) assume the structure as drawn. Each block holds one compound with its values, some of them ahead of it.

Experiments:
[1] = system: Staphylococcus epidermidis; assay: In vitro antimicrobial activity against Staphylococcus epidermidis EPI1; type: functional
Streptococcus pyogenes [2] = assay: Antimicrobial activity against Streptococcus pyogenes C203; type: functional
Streptococcus pyogenes [3] = assay: In vitro antimicrobial activity against Streptococcus pyogenes C203; type: functional
Streptococcus pyogenes [4] = assay: In vivo effective dose against experimental infections in rodent caused by Streptococcus pyogenes C203 when administered sc; type: functional
Staphylococcus aureus [5] = assay: In vitro antimicrobial activity against Staphylococcus aureus X1; type: functional
Streptococcus pneumoniae [6] = assay: In vitro antimicrobial activity against Streptococcus pneumoniae; type: functional
Haemophilus influenzae [7] = assay: In vitro antimicrobial activity against Haemophilus influenzae.; type: functional
Enterococcus faecium = assay: In vitro antimicrobial activity against Streptococcus faecium X66; type: functional, streptococcus fae-cium
Streptococcus pyogenes [8] = assay: Effective dose against Streptococcus pyogenes C203 when administered sc; type: functional
Method in brief: (§1)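 Mouse protection test: infected mice were dosed twice, at 1 and 5 h postinfection, either subcutaneously or orally. […] The result is expressed as ED50 in mg/kg × 2.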

Streptococcus pyogenes [9] = assay: Activity against Streptococcus pyogenes C203 when administered orally; type: functional; conditions: po; method in brief: as §1
Streptococcus pyogenes [10] = assay: Activity against Streptococcus pyogenes C203 when administered sc; type: functional; method in brief: as §1
Streptococcus pyogenes [11] = assay: In vivo effective dose against experimental infections in rodent caused by Streptococcus pyogenes C203 when administered orally; type: functional; conditions: po
Streptococcus pneumoniae [12] = assay: In vitro antimicrobial activity against aerobic bacteria Streptococcus pneumoniae B1-438; type: functional, streptococcus pneum
Staphylococcus aureus [13] = assay: In vitro antimicrobial activity against aerobic bacteria Staphylococcus aureus V41; type: functional
Streptococcus [14] = assay: In vitro antimicrobial activity against aerobic bacteria Streptococcus C 24; type: functional
Streptococcus [15] = assay: In vitro antimicrobial activity against aerobic bacteria Streptococcus G Kruder; type: functional; conditions: Streptococcus; read-out: MIC
Streptococcus [16] = assay: In vitro antimicrobial activity against aerobic bacteria Streptococcus D 9960; type: functional
Mus musculus [17] = assay: Peripheral plasma levels in mice after oral administration of 100 mg/kg dose for 2 hr; type: functional, organism-based; design: dose 100 mg/kg
Method in brief: (§2)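 Mice were given the compound orally and sampled for peripheral plasma at each time point. Plasma was assayed microbiologically against Micrococcus luteus seeded in Antibiotic Medium 1. Inhibition zone sizes were read, and concentrations were calculated from each compound's own standard curve. Each value is the mean of five mice per time point.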

Mus musculus [18] = assay: Peripheral plasma levels in mice after oral administration of 100 mg/kg dose for 0.5 hr; type: functional, organism-based; design: dose 100 mg/kg; method in brief: as §2
Staphylococcus aureus [19] = assay: In vitro antimicrobial activity against aerobic bacteria Staphylococcus aureus 513E; type: functional
Streptococcus [20] = assay: In vitro antimicrobial activity against aerobic bacteria Streptococcus B 5; type: functional
Haemophilus influenzae [21] = assay: In vitro antimicrobial activity against aerobic bacteria Haemophilus influenzae MX366,; type: functional
Mus musculus [22] = assay: Peripheral plasma levels in mice after oral administration of 100 mg/kg dose for 0.25 hr; type: functional, organism-based; design: dose 100 mg/kg; method in brief: as §2
Streptococcus viridans = assay: In vitro antimicrobial activity against aerobic bacteria Streptococcus viridans 9943; type: functional
Streptococcus [23] = assay: In vitro antimicrobial activity against aerobic bacteria Streptococcus B 8; type: functional
Staphylococcus aureus [24] = assay: In vitro antimicrobial activity against aerobic bacteria Staphylococcus aureus V135; type: functional
Mus musculus [25] = assay: Peripheral plasma levels in mice after oral administration of 100 mg/kg dose for 4 hr; type: functional, organism-based; design: dose 100 mg/kg; method in brief: as §2
Staphylococcus aureus [26] = assay: In vitro antimicrobial activity against aerobic bacteria Staphylococcus aureus V140,; type: functional
[27] = system: Staphylococcus epidermidis; assay: In vitro antimicrobial activity against aerobic bacteria Streptococcus epi 222; type: functional
[28] = system: Staphylococcus epidermidis; assay: In vitro antimicrobial activity against aerobic bacteria Streptococcus epi 270; type: functional
Haemophilus influenzae [29] = assay: In vitro antimicrobial activity against aerobic bacteria Haemophilus influenzae 76; type: functional
Streptococcus [30] = assay: In vitro antimicrobial activity against aerobic bacteria Streptococcus D 2041; type: functional
Staphylococcus aureus [31] = assay: In vitro antimicrobial activity against aerobic bacteria Staphylococcus aureus X400; type: functional
Streptococcus [32] = assay: In vitro antimicrobial activity against aerobic bacteria Streptococcus D 8043; type: functional
Streptococcus [33] = assay: In vitro antimicrobial activity against aerobic bacteria Streptococcus B 14; type: functional
Mus musculus [34] = assay: Peripheral plasma levels in mice after oral administration of 50 mg/kg dose for 1 hr; type: functional, organism-based; design: dose 50 mg/kg; method in brief: as §2
Mus musculus [35] = assay: Peripheral plasma levels in mice after oral administration of 100 mg/kg dose for 1 hr; type: functional, organism-based; design: dose 100 mg/kg; method in brief: as §2
Streptococcus sanguinis = assay: In vitro antimicrobial activity against aerobic bacteria Streptococcus sanguis MX132; type: functional

MIC [1]: 2 µg/mL (≈ 2.29 µM)
MIC (Streptococcus pyogenes [2]): 2 µg/mL (≈ 2.29 µM)
MIC (Streptococcus pyogenes [3]): 2 µg/mL (≈ 2.29 µM)
MIC (Staphylococcus aureus [5]): 2 µg/mL (≈ 2.29 µM)
MIC (Streptococcus pneumoniae [6]): 64 µg/mL (≈ 73.2 µM)
MIC (Haemophilus influenzae [7]): > 128 µg/mL
MIC (Enterococcus faecium): 128 µg/mL (≈ 146 µM)
Compound: CC[C@H]1OC(=O)C[C@@H](O)[C@H](C)[C@@H](O[C@@H]2O[C@H](C)[C@@H](O[C@H]3C[C@@](C)(O)[C@@H](O)[C@H](C)O3)[C@H](N(C)C)[C@H]2O)[C@@H](C)C[C@@H](C)C(=O)/C=C/C(C)=C/[C@@H]1CO[C@@H]1O[C@H](C)[C@@H](O)[C@@H](O)[C@H]1OC [DEFORMYLMACROCIN]
ED50 (Streptococcus pyogenes [4]): > 10 mg/kg
ED50 (Streptococcus pyogenes [8]): > 10 mg/kg

MIC (Streptococcus pyogenes [2]): 1 µg/mL (≈ 1.12 µM)
Compound: CC[C@H]1OC(=O)C[C@@H](O)[C@H](C)[C@@H](O[C@@H]2O[C@H](C)[C@@H](O)[C@H](N(C)C)[C@H]2OC(C)=O)[C@@H](CCOc2ccccc2)C[C@@H](C)C(=O)/C=C/C(C)=C/[C@@H]1CO[C@@H]1O[C@H](C)[C@@H](O)[C@@H](OC)[C@H]1OC
ED50 (Streptococcus pyogenes [9]): 9 mg/kg
ED50 (Streptococcus pyogenes [10]): 1 mg/kg

MIC (Streptococcus pneumoniae [12]): > 128 µg/mL
MIC (Staphylococcus aureus [13]): 0.25 µg/mL (≈ 0.277 µM)
MIC [1]: 0.12 µg/mL (≈ 0.133 µM)
MIC (Streptococcus [14]): 0.5 µg/mL (≈ 0.554 µM)
MIC (Streptococcus [15]): 32 µg/mL (≈ 35.4 µM)
MIC (Streptococcus [16]): 4 µg/mL (≈ 4.43 µM)
MIC (Staphylococcus aureus [19]): 0.25 µg/mL (≈ 0.277 µM)
MIC (Streptococcus pyogenes [3]): 0.25 µg/mL (≈ 0.277 µM)
MIC (Streptococcus [20]): 8 µg/mL (≈ 8.86 µM)
MIC (Haemophilus influenzae [21]): 32 µg/mL (≈ 35.4 µM)
MIC (Streptococcus viridans): > 128 µg/mL
MIC (Streptococcus [23]): 8 µg/mL (≈ 8.86 µM)
MIC (Staphylococcus aureus [24]): 0.5 µg/mL (≈ 0.554 µM)
MIC (Staphylococcus aureus [26]): 0.5 µg/mL (≈ 0.554 µM)
MIC [27]: 0.1 µg/mL (≈ 0.111 µM)
MIC [28]: > 128 µg/mL
MIC (Haemophilus influenzae [29]): 32 µg/mL (≈ 35.4 µM)
MIC (Streptococcus [30]): 8 µg/mL (≈ 8.86 µM)
MIC (Staphylococcus aureus [5]): 0.12 µg/mL (≈ 0.133 µM)
MIC (Staphylococcus aureus [31]): 0.5 µg/mL (≈ 0.554 µM)
MIC (Streptococcus pneumoniae [6]): 2 µg/mL (≈ 2.21 µM)
MIC (Haemophilus influenzae [7]): 32 µg/mL (≈ 35.4 µM)
MIC (Enterococcus faecium): 8 µg/mL (≈ 8.86 µM)
MIC (Streptococcus [32]): 4 µg/mL (≈ 4.43 µM)
MIC (Streptococcus [33]): 8 µg/mL (≈ 8.86 µM)
MIC (Streptococcus sanguinis): 2 µg/mL (≈ 2.21 µM)
Compound: CC[C@H]1OC(=O)C[C@@H](O)[C@H](C)[C@@H](O[C@@H]2O[C@H](C)[C@@H](O)[C@H](N(C)C)[C@H]2O)[C@@H](CCN2C(=O)c3ccccc3C2=O)C[C@@H](C)C(=O)/C=C/C(C)=C/[C@@H]1CO[C@@H]1O[C@H](C)[C@@H](O)[C@@H](OC)[C@H]1OC
ED50 (Streptococcus pyogenes [11]): 15 mg/kg
Concentration (Mus musculus [17]): 0.9 µg/mL
Concentration (Mus musculus [18]): < 0.1 µg/mL
Concentration (Mus musculus [22]): < 0.1 µg/mL
Concentration (Mus musculus [25]): 0.3 µg/mL
ED50 (Streptococcus pyogenes [4]): 2.7 mg/kg
Concentration (Mus musculus [34]): 0.8 µg/mL
Concentration (Mus musculus [35]): 2.1 µg/mL
